Data set [1] is described as follows: (§1) Inhibition of NFkappaB-mediated ICAM1 expression in IL1alpha-stimulated human A549 cells treated 1 hr before IL1alpha challenge measured after 6 hrs by ELISA. Format: cell-based. The method, boiled down:
(§2)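 A549 cells preincubated 1 h with serial dilutions of compound, then stimulated with IL-1α (0.25 ng/mL) or TNF-α (2.5 ng/mL) for 6 h with compound still present. Cell-surface ICAM-1 (%) by cell ELISA on triplicate cultures. IC50 (µM) is the mean of at least three independent experiments.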
(In an ELISA, binding on a coated surface is turned into a signal by an enzyme label.)

The subject of data set [2] is A549. The description is as §1. The class given is cell-based. Put shortly:
as §2

A short description of data set [3]: (§3) Inhibition of NFkappaB-mediated ICAM1 expression in TNFalpha-stimulated human A549 cells treated 1 hr before TNFalpha challenge measured after 6 hrs by ELISA. Format: cell-based. Put shortly:
as §2

In data set [4] the test system is A549. The description is as §3. The class given is cell-based. The method, boiled down:
as §2

The subject of data set [5] is A549. Briefly: Cytotoxicity against human A549 cells after 24 hrs by MTT assay. Format: cell-based. The conditions noted are these: a549, 24 h. Put shortly:
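A549 cells exposed to serial dilutions of compound for 24 h. Viability (%) by MTT assay on triplicate cultures. IC50 (µM) is the mean of four independent experiments.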

The test system of data set [6] is A549. In words: Inhibition of NFkappaB-mediated ICAM1 protein expression in IL1alpha-stimulated human A549 cells preincubated for 1 hr prior IL1alpha challenge measured after 6 hrs by Western blot analysis. Format: cell-based. Background: Immunoblotting shows a protein as a band on a membrane.
The target in data set [7] is Transcription factor p65 (Homo sapiens) (UniProt Q04206). Briefly: Inhibition of NF-kappaB p65 nuclear translocation in IL1alpha-stimulated human A549 cells at 100 uM incubated for 1 hr prior IL1alpha challenge measured after 30 mins by Western blot analysis. The class given is cell-based. Put shortly:
(§4)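 A549 cells pretreated 1 h with compound at the stated concentrations, then stimulated 30 min with IL-1α (0.25 ng/mL) or TNF-α. p65 and p50 subunits then assessed for movement from cytoplasm to nucleus.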

The test system of data set [8] is A549. In words: Inhibition of NF-kappaB p50 nuclear translocation in IL1alpha-stimulated human A549 cells at 100 uM incubated for 1 hr prior IL1alpha challenge measured after 30 mins by Western blot analysis. Format: cell-based. The method, boiled down: as §4
Data set [9] has as its target Transcription factor p65 (Homo sapiens) (UniProt Q04206). In words: Inhibition of NF-kappaB p65 nuclear translocation in TNFalpha-stimulated human A549 cells at 100 uM incubated for 1 hr prior TNFalpha challenge measured after 30 mins by Western blot analysis. Format: cell-based. Put shortly:
as §4

The test system of data set [10] is A549. Briefly: Inhibition of NF-kappaB p50 nuclear translocation in TNFalpha-stimulated human A549 cells at 100 uM incubated for 1 hr prior TNFalpha challenge measured after 30 mins by Western blot analysis. Format: cell-based. Put shortly:
as §4

For data set [11], the system named is A549. In words: Cytotoxicity against human A549 cells at 100 to 320 uM after 24 hrs by MTT assay. The settings on record: a549, 24 h. The class given is cell-based. (In general: Tetrazolium assays rely on reduction of a dye to a coloured formazan, in cell work by metabolically active cells.)
Data set [12] concerns A549. In words: Inhibition of NFkappaB-mediated ICAM1 protein expression in TNFalpha-stimulated human A549 cells preincubated for 1 hr prior TNFalpha challenge measured after 6 hrs by Western blot analysis. The class given is cell-based.
Data set [13] in a line: Selectivity ratio of IC50 for human A549 cells to IC50 for NFkappaB-mediated ICAM1 expression in human A549 cells. Format: ADME, cell-based. The settings on record: read-out: Ratio IC50.
Data set [14] deals with Transcription factor p65 (Homo sapiens) (UniProt Q04206). Briefly: Inhibition of NF-kappaB p65 nuclear translocation in IL1alpha-stimulated human A549 cells at 30 to 100 uM incubated for 1 hr prior IL1alpha challenge measured after 30 mins by Western blot analysis. Format: cell-based. The method, boiled down:
as §4

The test system of data set [15] is A549. In words: Inhibition of NF-kappaB p50 nuclear translocation in IL1alpha-stimulated human A549 cells at 30 to 100 uM incubated for 1 hr prior IL1alpha challenge measured after 30 mins by Western blot analysis. Format: cell-based. Put shortly: as §4
Data set [16] has as its target Transcription factor p65 (Homo sapiens) (UniProt Q04206). In words: Inhibition of NF-kappaB p65 nuclear translocation in TNFalpha-stimulated human A549 cells at 30 to 100 uM incubated for 1 hr prior TNFalpha challenge measured after 30 mins by Western blot analysis. The class given is cell-based. Put shortly: as §4
Data set [17] concerns A549. Briefly: Inhibition of NF-kappaB p50 nuclear translocation in TNFalpha-stimulated human A549 cells at 30 to 100 uM incubated for 1 hr prior TNFalpha challenge measured after 30 mins by Western blot analysis. Format: cell-based. The method, boiled down:
as §4

Data set [18] deals with A549. In words: Inhibition of IL1alpha-induced IkappaBalpha degradation in human A549 cells at 100 uM incubated for 1 hr prior IL1alpha challenge measured after 15 mins by Western blot analysis. The class given is functional, cell-based. Put shortly:
(§5)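 A549 cells preincubated 1 h with compound at the stated concentrations, then given IL-1α (0.25 ng/mL) or TNF-α (2.5 ng/mL). IκBα degradation then monitored.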

In data set [19] the test system is A549. Briefly: Inhibition of TNF-alpha-induced IkappaBalpha degradation in human A549 cells at 100 uM incubated for 1 hr prior TNFalpha challenge measured after 15 mins by Western blot analysis. The class given is functional, cell-based. Put shortly: as §5
The target of data set [20] is T1, NF-kappa-B inhibitor alpha (Homo sapiens) (UniProt P25963).
T1 sequence (whole entry): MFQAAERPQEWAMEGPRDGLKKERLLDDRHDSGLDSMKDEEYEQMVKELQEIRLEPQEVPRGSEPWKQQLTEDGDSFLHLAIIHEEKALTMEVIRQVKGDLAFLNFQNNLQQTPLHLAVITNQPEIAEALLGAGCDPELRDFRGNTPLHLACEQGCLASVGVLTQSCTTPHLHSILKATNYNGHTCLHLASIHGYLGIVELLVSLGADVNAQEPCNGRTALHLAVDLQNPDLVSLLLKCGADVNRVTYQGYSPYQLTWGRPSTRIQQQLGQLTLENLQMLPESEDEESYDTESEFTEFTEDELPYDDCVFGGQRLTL
Briefly: Inhibition of IL1alpha-induced IkappaBalpha phosphorylation in human A549 cells at 100 uM incubated for 1 hr prior IL1alpha challenge measured after 15 mins by Western blot analysis in the presence of proteasome inhibitor MG-132. The class given is cell-based. Put shortly:
(§6)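 A549 cells preincubated 1 h with or without the proteasome inhibitor MG-132 (20 µM) or with compound at various concentrations. Then stimulated 15 min with IL-1α (0.25 ng/mL) or TNF-α (2.5 ng/mL), or left unstimulated, with compound present. IκBα phosphorylation then examined.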

In data set [21] the target is T1, NF-kappa-B inhibitor alpha (Homo sapiens). In words: Inhibition of TNF-alpha-induced IkappaBalpha phosphorylation in human A549 cells at 100 uM incubated for 1 hr prior TNFalpha challenge measured after 15 mins by Western blot analysis in the presence of proteasome inhibitor MG-132. Format: cell-based. Put shortly: as §6
The subject of data set [22] is A549. Briefly: Cytotoxicity against human A549 cells at 100 uM up to 7 hrs by MTT assay. The class given is cell-based. The settings on record: a549, 7 h.
Data set [23] relates to A549. In words: Cytotoxicity against human A549 cells at 100 uM up to 7 hrs by crystal violet staining. Format: cell-based. The settings on record: a549, 7 h.
Data set [24] concerns the target T1, NF-kappa-B inhibitor alpha (Homo sapiens). Briefly: Inhibition of IL1alpha-induced IkappaBalpha phosphorylation in human A549 cells at 10 to 100 uM incubated for 1 hr prior to IL1alpha challenge measured after 15 mins by Western blot analysis in the presence of proteasome inhibitor MG-132. Format: cell-based. Put shortly:
as §6

The target is the same in data set [25]. Briefly: Inhibition of TNF-alpha-induced IkappaBalpha phosphorylation in human A549 cells at 10 to 100 uM incubated for 1 hr prior to TNFalpha challenge measured after 15 mins by Western blot analysis in the presence of proteasome inhibitor MG-132. Format: cell-based. Put shortly: as §6

The results in this text go back to ChEMBL document CHEMBL1938246, “Eudesmane-type sesquiterpene lactones inhibit multiple steps in the NF-κB signaling pathway induced by inflammatory cytokines” (Bioorg Med Chem Lett, 2012).

Calls of active or inactive are those of the source. The rule behind the calls is not given here. A value given as a limit tells only on which side of the number the result lay.

Transcription factor p65 (Homo sapiens), sequence (Q04206 whole entry): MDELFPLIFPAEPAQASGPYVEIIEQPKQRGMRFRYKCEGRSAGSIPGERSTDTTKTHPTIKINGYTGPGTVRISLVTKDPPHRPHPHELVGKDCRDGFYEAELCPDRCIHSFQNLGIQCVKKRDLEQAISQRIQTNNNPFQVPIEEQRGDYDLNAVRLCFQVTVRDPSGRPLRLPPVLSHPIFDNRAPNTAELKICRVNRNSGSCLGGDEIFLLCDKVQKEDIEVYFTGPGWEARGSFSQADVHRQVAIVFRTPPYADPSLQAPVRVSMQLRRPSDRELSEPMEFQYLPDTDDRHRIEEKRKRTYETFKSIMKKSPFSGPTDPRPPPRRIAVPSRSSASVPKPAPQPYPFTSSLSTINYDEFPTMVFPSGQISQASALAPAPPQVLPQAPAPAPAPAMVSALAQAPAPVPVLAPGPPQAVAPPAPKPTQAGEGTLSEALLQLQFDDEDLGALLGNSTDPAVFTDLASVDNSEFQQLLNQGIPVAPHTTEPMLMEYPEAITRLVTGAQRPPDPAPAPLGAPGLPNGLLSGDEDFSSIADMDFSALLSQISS

With `C[C@H]1[C@@H]2[C@H]3OC(=O)[C@@H](C)[C@@H]3CC[C@@]2(C)C=C[C@@H]1O`, the IC50 (in [1]; in data set [3]; in the data set with A549 [5]) was greater than 320 µM in each case. Further, the inhibition entry with A549 [2] and in the data set on A549 [4] was “inactive” throughout.

Regarding `C[C@@H]1C(=O)O[C@H]2[C@H]1CC[C@@]1(C)C=CC(=O)[C@@H](C)[C@H]21`, the IC50 is 52 µM in data set [1], 34 µM in [3] and greater than 320 µM with A549 [5]. Also, the inhibition entry in the data set on A549 [2], in the data set with A549 [4], in the data set on A549 [6] and in the data set on A549 [12] was “Dose-dependent effect” in each case. For the same molecule, the inhibition result (in data set [7]; in the data set on A549 [8]; in data set [9]; in the data set with A549 [10]) was “Active” each time. In addition, the Activity result in the data set on A549 [11] is “Toxic”.

For `C=C1C(=O)O[C@@H]2[C@H]3[C@H](C)C(=O)C=C[C@]3(C)CC[C@@H]12`, the IC50 in [1] is 10 µM; in [3], 4.3 µM; with A549 [5], 120 µM. Further, the inhibition result in the data set on A549 [2], with A549 [4], with A549 [6] and in the data set with A549 [12] was “Dose-dependent effect” in each case. Moreover, in [13], the selectivity ratio was 10. The inhibition result (in data set [14]; in the data set on A549 [15]; in [16]; in the data set with A549 [17]; in the data set on A549 [18]; in the data set with A549 [19]) was “Active” in each case. Moreover, the inhibition result in data set [20] and in data set [21] was “Active” each time.

For the molecule `C=C1C(=O)O[C@@H]2[C@H]3[C@H](C)[C@@H](O)C=C[C@]3(C)CC[C@@H]12`, the IC50 in data set [1] worked out at 23 µM; in [3], 6.1 µM; in the data set on A549 [5], 140 µM. In addition, the inhibition result in the data set on A549 [2], with A549 [4], with A549 [6] and in the data set with A549 [12] was “Dose-dependent effect” in each case. The selectivity ratio in [13] was found to be 10. For the same molecule, the inhibition result (in data set [14]; in the data set with A549 [15]; in data set [16]; in the data set with A549 [17]) was “Active” throughout. Moreover, the inhibition result (with A549 [18]; in the data set with A549 [19]; in data set [20]; in data set [21]) was “inactive” each time.

As for `C[C@@H]1C(=O)O[C@H]2[C@H]1CC[C@@]1(C)C[C@@H](Br)C(=O)[C@@H](C)[C@H]21`, the IC50 was 10 µM in [1], 4.6 µM in data set [3] and greater than 320 µM in the data set with A549 [5]. Moreover, the inhibition entry in the data set on A549 [2], with A549 [4], in the data set with A549 [6] and in the data set on A549 [12] was “Dose-dependent effect” each time. Also, the Activity entry with A549 [22] is “Non-toxic”; in the data set with A549 [23], “Non-toxic”; with A549 [11], “Toxic”. In addition, the inhibition entry (in data set [14]; with A549 [15]; in data set [16]; in the data set with A549 [17]; with A549 [18]; in data set [24]) was “Active” in each case. The inhibition entry in data set [25] was “Active”. Further, in the data set with A549 [19], the inhibition entry is “inactive”.

As for `C[C@@H]1C(=O)O[C@H]2[C@H]1CC[C@@]1(C)CCC(=O)[C@@H](C)[C@H]21`, the IC50 (in [1]; in [3]; in the data set on A549 [5]) was greater than 320 µM throughout. The inhibition result with A549 [2] and with A549 [4] was “inactive” each time.

Consider `C=C1C(=O)O[C@@H]2[C@H]3[C@H](C)C(=O)[C@H](Br)C[C@]3(C)CC[C@@H]12`, for which the results for the IC50 (in [1]; in data set [3]; in the data set on A549 [5]) were 3.4 µM, 2.8 µM and 88 µM, respectively. The inhibition entry in the data set on A549 [2], with A549 [4], with A549 [6] and with A549 [12] was “Dose-dependent effect” throughout. Besides, the selectivity ratio in [13] was 10. In addition, the inhibition entry (in [14]; in the data set on A549 [15]; in data set [16]; in the data set on A549 [17]; in the data set with A549 [18]; with A549 [19]) was “Active” each time. Further, the inhibition entry in data set [20] and in [21] was “Active” in each case.

With `C=C1C(=O)O[C@@H]2[C@H]3[C@H](C)C(=O)CC[C@]3(C)CC[C@@H]12`, the IC50 in data set [1] was determined as 6.2 µM; in data set [3], 4.3 µM; in the data set with A549 [5], 110 µM. In addition, the inhibition entry with A549 [2], with A549 [4], with A549 [6] and with A549 [12] was “Dose-dependent effect” each time. Besides, the selectivity ratio in data set [13] is 10. In addition, the inhibition result (in data set [14]; with A549 [15]; in [16]; with A549 [17]; in the data set with A549 [18]; in the data set on A549 [19]) was “Active” each time. The inhibition entry in [20] and in data set [21] was “Active” in each case.

What is called IC50 is the point on the concentration scale where inhibition reaches its midpoint. Read a high IC50 as a need for much substance.
